Assay results as given in ChEMBL document CHEMBL4673194 (RSC Med Chem, 2021).
The source made the active and inactive calls. The calls are words filed in the database; no cut-off is given here.

Columns and labels:
[1] = biological target: T1, Enoyl-[acyl-carrier-protein] reductase [NADH] (Mycobacterium tuberculosis) (UniProt P9WGR1); experiment: Inhibition of Mycobacterium tuberculosis InhA at 40 uM using DD-CoA as substrate relative to control
T1 sequence (whole entry): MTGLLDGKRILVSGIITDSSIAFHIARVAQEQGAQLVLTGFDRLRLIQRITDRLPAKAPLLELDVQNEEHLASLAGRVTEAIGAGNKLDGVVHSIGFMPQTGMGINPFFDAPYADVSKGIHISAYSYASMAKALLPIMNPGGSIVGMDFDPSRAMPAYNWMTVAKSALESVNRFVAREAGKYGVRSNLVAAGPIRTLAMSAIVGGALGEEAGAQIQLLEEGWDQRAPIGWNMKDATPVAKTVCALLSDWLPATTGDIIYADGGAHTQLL
Summary of the method: (§1)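 Wild-type InhA (100 nM) starts the reaction with 25 μM trans-2-dodecenoyl-CoA and 250 μM NADH in 30 mM PIPES, 150 mM NaCl, pH 6.8. Compound is present at a fixed 40 or 50 μM. Initial velocity is compared with a no-inhibitor control and expressed as percent inhibition.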

Vero = experiment: Cytotoxicity against African green monkey Vero cells assessed as reduction in cell viability incubated for 48 hrs by neutral red assay; format: cell-based; settings: Chlorocebus sabaeus
Summary of the method: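 Vero cells grown in MEM with 10% heat-inactivated FCS, 0.15% NaHCO3, penicillin and streptomycin at 37 °C, 5% CO2. Seeded at 25 000 cells per well, 24 h, then compound for 48 h. Viable cells by neutral red uptake. IC50 from log plots of growth inhibition against concentration. Doxorubicin positive control, DMSO vehicle control. Top concentration 20 μM.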

[2] = tested on: Mycobacterium tuberculosis; experiment: Antitubercular activity against Mycobacterium tuberculosis H37Rv assessed as reduction in microbial growth incubated for 5 days by visual inspection method; format: functional; settings: 120 h, time 5 day
Summary of the method: (§2)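 Two-fold serial dilution in Middlebrook 7H9-ADS-Gly broth, final concentrations 20 down to 1.25 μM, from DMSO stocks. Inoculated with about 10^6 CFU of mid-log H37Rv, incubated 37 °C for five days. Turbidity recorded visually, then MTT added. MIC is the lowest concentration preventing growth (yellow colour). Three biological repeats, each in technical duplicate; rifampicin control.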

Leishmania donovani = experiment: Antileishmanial activity against promastigote form of Leishmania donovani S1 Sudan assessed as reduction in parasite growth incubated for 72 hrs by alamar blue assay; format: functional, organism-based
Summary of the method: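 S1 Sudan promastigotes kept at 26 °C in RPMI-1640 (no bicarbonate or pyruvate) with 10% FBS, subcultured twice weekly. Compounds added to promastigotes at 2 × 10^6 cells per mL at final 40, 8 and 1.6 μg mL−1, 72 h at 26 °C. Growth read by Alamar blue. IC50 from non-linear dose–response logistic regression. Triplicate. Pentamidine and amphotericin B standards.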

[3] = biological target: T1, Enoyl-[acyl-carrier-protein] reductase [NADH] (Mycobacterium tuberculosis); experiment: Inhibition of Mycobacterium tuberculosis InhA at 50 uM using DD-CoA as substrate relative to control; summary of the method: as §1
[4] = tested on: Mycobacterium tuberculosis; experiment: Antitubercular activity against Mycobacterium tuberculosis H37Rv assessed as reduction in microbial growth incubated; format: functional; summary of the method: as §2
[5] = Lipophilicity, log P of the compound; format: physicochemical; settings: octanol/water
[6] = biological target: T1, Enoyl-[acyl-carrier-protein] reductase [NADH] (Mycobacterium tuberculosis); experiment: Inhibition of recombinant Mycobacterium tuberculosis InhA expressed in Escherichia coli BL21 using DD-CoA as substrate by UV-Vis spectrophotometry; settings: time 5.0 min
[7] = tested on: Mycobacterium tuberculosis; experiment: Antitubercular activity against Mycobacterium tuberculosis H37Rv assessed as reduction in microbial growth incubated for 1 week by MTT assay; format: functional; settings: 168 h, time 1 weeks
[8] = tested on: Mycobacterium tuberculosis; experiment: Antitubercular activity against Mycobacterium tuberculosis H37Rv assessed as reduction in microbial growth incubated for 5 to 7 days by inverted plate count method; format: functional; settings: time 5-7 day

CC(C)=CCC/C(C)=C\Cn1cc(COc2ccccc2O)nn1
inhibition [1]: 85%
IC50 (Vero): > 20 µM
MIC99 [2]: > 100 µM
IC50 (Leishmania donovani): 55 µM

CCCCCc1cn(Cc2ccccc2O)nn1
inhibition [3]: inactive
IC50 (Vero): > 20 µM
MIC99 [2]: 20 µM
IC50 (Leishmania donovani): > 60 µM

Oc1ccccc1Cn1cc(-c2ccccc2)nn1
inhibition [3]: inactive
IC50 (Vero): > 20 µM
MIC99 [2]: 20 µM
IC50 (Leishmania donovani): > 60 µM

C[C@@H]1[C@H](O)[C@@H](C)/C=C/C=C/C=C/C=C/C=C/C=C/C=C/[C@H](O[C@@H]2O[C@H](C)[C@@H](O)[C@H](N)[C@@H]2O)C[C@@H]2O[C@](O)(C[C@@H](O)C[C@@H](O)[C@H](O)CC[C@@H](O)C[C@@H](O)CC(=O)O[C@H]1C)C[C@H](O)[C@H]2C(=O)O [AMPHOTERICIN B]
IC50 (Leishmania donovani): 0.11 µM

CCc1cn(Cc2ccc(Oc3ccccc3C#N)c(O)c2)nn1
MIC [4]: 2.02 µM

CCc1cn(Cc2ccc(Oc3ccccc3C)c(O)c2)nn1
MIC [4]: 3.9 µM

CCCc1cn(Cc2ccccc2O)nn1
inhibition [3]: 92%
IC50 (Vero): > 20 µM
MIC99 [2]: 20 µM
IC50 (Leishmania donovani): > 60 µM

Oc1cc(Cl)ccc1Oc1ccc(Cl)cc1Cl [TRICLOSAN]
MIC99 [2]: 43 µM

Cc1ccccc1Oc1ccc(Cn2cc(-c3ccccc3)nn2)cc1O
MIC [4]: ≤ 11.1 µM

CCCCCCCCCCCCCn1cc(COc2ccccc2O)nn1
inhibition [1]: 63%
IC50 (Vero): > 20 µM
MIC99 [2]: > 100 µM
IC50 (Leishmania donovani): 13.4 µM
logP [5]: 5.67

CCCCc1cn(Cc2ccc(Oc3ccc(Cl)cc3O)c(Cl)c2)nn1
inhibition [6]: 98%
MIC [7]: 1.5 µM

CCCCCCCCc1ccc(Oc2ccccc2)c(O)c1
MIC [8]: 1.9 µM

CC(C)=CCC/C(C)=C/Cn1cc(COc2ccccc2O)nn1
inhibition [1]: inactive
IC50 (Vero): > 20 µM
MIC99 [2]: > 100 µM
IC50 (Leishmania donovani): 51.9 µM

CCCCCc1c(CO)nnn1Cc1ccc2ccccc2c1
inhibition [3]: inactive
IC50 (Vero): > 20 µM
MIC99 [2]: > 100 µM
IC50 (Leishmania donovani): 31.4 µM
